Lipid droplet – hepatic lipid droplet formation modulation; AML12 mouse hepatocytes, oleate lipid droplets, BODIPY imaging; inhibition, % at 6.5 µM; 0.4% of 240,000 active;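 active means lipid droplet intensity inhibited by at least 50%, with more than 500 cells counted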
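Test system: AML12 hepatocytes (mouse); reagent: oleate loading, 100 µM; dosing: one dose, 6.5 µM compound; incubation: overnight exposure; signal: fluorescence imaging, 20x objective, two fields per well; read-out basis: % inhibition of corrected integrated BODIPY droplet signal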
Arr AP2 block – inhibitors of human beta-arrestin and AP2 interaction; FITC-arrestin peptide / GST-AP2 beads, flow cytometry; AP2 beta2 appendage carries R879A mutation; inhibition, % at 10 µM; 0.31% of 340,000 active;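 active means inhibition above a set limit, near 3 SD of compounds lacking own fluorescence, cut at about 54% in these data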;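 further: plate controls were DMSO wells for no effect and 5 µM unlabelled arrestin peptide for full effect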
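System: GST-AP2 R879A glutathione beads. Medium: PBS with 0.05% Tween 20 and 0.1% BSA. Also added: FITC-arrestin peptide, 50 nM. Incubation: 12 min plus 1 h, RT. Measured by: high-throughput flow cytometry of beads, ex 488, em 535 nm. Evaluation: percent drop in bead-associated FITC signal.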
Beta2AR agonist – agonists of human beta-2 adrenergic receptor inducing internalization; Am2.2-beta2AR cells, FAP receptor internalization, flow cytometry; AID 504454; response, % (test concentration not listed); 0.43% of 340,000 active;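 active means response above a set limit, near 3 SD of response in nonfluorescent compounds, cut at about 42% in these data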
H9c2 TAG inh – triacylglycerol accumulation inhibition; H9c2 cells, Nile Red lipid (TAG) fluorescence; cells loaded with 200 µM oleic acid; inhibition, % at 12.5 µM; 0.66% of 230,000 active;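 active means pattern-corrected inhibition of lipid staining of at least 50% with the nuclear-stain viability signal not falling by more than 50%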;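 further: 0% = DMSO wells and 100% = triacsin C control wells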
GRK2 aptamer HTS – inhibitors of human GRK2 displacing RNA aptamer; bead flow cytometry, FAM-aptamer displacement from GRK2; 0.59% of 330,000 active; inhibition of aptamer binding, % at 10 µM;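 active means inhibition of aptamer binding above 40%, roughly 3 SD of noise, on plates passing a quality check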;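 further: median bead fluorescence of bound FAM aptamer so fluorescent compounds give negative values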
NTR1 agonist – activates human neurotensin receptor 1; 0.17% of 330,000 active; NTR1-U2OS beta-arrestin-GFP spot imaging, agonist mode; activation, % at 20 µM; AID 493036; P30989;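 active means activation at or above 40% of the spot to cytoplasm intensity ratio, with at least 20 cells analyzed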;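 further: 0% = DMSO without peptide and 100% = 100 nM NTR1 peptide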
Target sequence (P30989 whole entry, looked up): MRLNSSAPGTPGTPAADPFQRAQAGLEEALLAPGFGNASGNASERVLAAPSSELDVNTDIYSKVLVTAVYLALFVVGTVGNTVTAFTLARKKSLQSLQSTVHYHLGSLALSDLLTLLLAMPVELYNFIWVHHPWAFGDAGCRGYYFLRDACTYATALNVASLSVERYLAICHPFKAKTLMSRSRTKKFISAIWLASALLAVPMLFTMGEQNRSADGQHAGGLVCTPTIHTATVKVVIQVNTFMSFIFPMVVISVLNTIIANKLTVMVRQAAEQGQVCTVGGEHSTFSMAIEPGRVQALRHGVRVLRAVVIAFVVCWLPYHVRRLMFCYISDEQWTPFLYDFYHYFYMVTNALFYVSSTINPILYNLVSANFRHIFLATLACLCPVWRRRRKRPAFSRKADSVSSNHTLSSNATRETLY
GRK2 CP1 – confirmation of human GRK2 inhibitors displacing RNA aptamer; shares compounds with GRK2 aptamer HTS; bead-bound GRK2, FAM-aptamer displacement, flow cytometry; aptamer displacement, % at 10 µM; 4% of 2,000 active; AID 504451;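 active means aptamer displacement above 40%, near three times the noise of non-fluorescent compounds, on plates passing quality checks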;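 further: negative values mostly reflect intrinsic compound fluorescence rather than true enhancement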
Aptamer quench 1 – counter-screen for GRK2 aptamer inhibitors: fluorescent aptamer quenchers. 110 tested, under 10 active. fluorescence change (kMESF span), kMESF (no concentration beside the values). shares compounds with GRK2 aptamer HTS. Fluorescent RNA aptamer beads, quenching, flow cytometry; stronger effect = higher value;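 active means compounds whose bead fluorescence drops by more than 37 kMESF across the dose range, marking them as dye quenchers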
Aptamer quench SP – quenches fluorescent RNA aptamer, GRK2 hit artifact | shares compounds with GRK2 aptamer HTS | Carboxyfluorescein RNA aptamer on beads, flow cytometry quenching; stronger effect = lower value | fluorescence response (% of DMSO), % at 10 µM | 2,000 tested, under 10 active | AID 504580;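 active means compounds that quench the bead-bound fluorescent RNA probe, cutting fluorescence to under half of the solvent control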;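 further: counterscreen run without GRK2 so only probe quenching by compound is measured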
GRK2 confirm 2 – confirmation of human GRK2 inhibitors binding RNA aptamer site | shares compounds with GRK2 aptamer HTS | 360 tested, under 10 active | inhibition of aptamer binding, % at 10 µM | bead-bound GRK2, FAM-aptamer displacement, flow cytometry | AID 504782;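 active means inhibition of aptamer binding above 40%, about triple the noise seen with nonglowing compounds, on plates passing quality control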;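 further: negative values mostly come from compounds that fluoresce themselves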
FAM quench CP2 – quenches fluorescent RNA aptamer, GRK2 hit artifact | shares compounds with GRK2 aptamer HTS | carboxyfluorescein RNA aptamer beads, flow cytometry quenching; stronger effect = lower value | fluorescence response vs DMSO, % at 10 µM | 360 tested, under 10 active;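 active means response vs DMSO under 50%, meaning signal dropped by over half, treated as fluorescence quencher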;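 further: labelled aptamer on streptavidin beads without GRK2 as a quench counter-screen; 100% = bead fluorescence of DMSO wells and lower means quenching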
* marks the source's active call; other numbers are inactive results; . = not tested or not shown. Shown are actives, neighbours in structure and some others; about 2% of the full set was active somewhere.

SMILES	Lipid droplet	Arr AP2 block	Beta2AR agonist	H9c2 TAG inh	GRK2 aptamer HTS	NTR1 agonist	GRK2 CP1	Aptamer quench SP	others
O=C1/C(=C\c2ccccc2)CN(C(=O)CCN2CCCCC2)C/C1=C/c1ccccc1	.	9	18	46	.	.	.	.
Cc1cc(F)ccc1NC(=O)c1cc(S(=O)(=O)N2CCc3ccccc32)cn1C	-1	-10	-7	-21	73*	1	-4	102
CN(CC(=O)Nc1cccc(F)c1)C(=O)c1ccc(N2C(=O)c3ccccc3C2=O)cc1	.	-1	1	-20	0	-1	-5	104
CC12CCC(C(=O)N/N=C/c3ccc(O)cc3O)(OC1=O)C2(C)C (configuration not stated)	1	1	-5	20	0	3	.	.
O=C(CCNS(=O)(=O)c1ccc(Br)cc1)NCc1ccc(Cl)cc1	2	-7	-9	.	3	1	.	.
CC(=O)c1ccc(NC(=O)CN2C(=O)NC(C)(C3CCCCC3)C2=O)cc1 (configuration not stated)	.	-6	-3	-4	2	5	.	.
COc1ccc(C(=O)NCC(C)(C)SCc2c(C)cc(C)cc2C)cc1	.	16	3	.	50*	4	-2	98
CN(Cc1ccccc1)S(=O)(=O)c1ccc2[nH]cc(C(=O)NCC3CCCO3)c(=O)c2c1 (configuration not stated)	-4	0	6	.	45*	1	2	101
CCn1c2ccc(C)cc2c2nnc(SCCN3CCOCC3)nc21	-14	19	-3	-3	4	1	.	.
Fc1ccccc1N1CCN(C(c2ccncc2)c2nnnn2C2CCCC2)CC1 (configuration not stated)	.	6	0	.	53*	2	-2	104
S=C(NCC1CCCO1)NC1CC1 (configuration not stated)	4	13	-5	-2	87*	1	3	101
COc1ccc(CNC(=O)C2COc3ccccc3O2)c(OC)c1 (configuration not stated)	.	-4	6	.	4	0	-3	99
COc1ccccc1-c1nnc(SC(C(=O)c2c[nH]c3ccccc23)c2ccccc2)n1C (configuration not stated)	-26	-4	1	.	1	5	.	.
Cc1cccc(C(=O)n2c(=S)nc3ccccn32)c1	4	9	-1	0	49*	0	-15	97
Cc1ccccc1SCC(=O)NCC(c1ccc(F)cc1)N1CCOCC1 (configuration not stated)	.	-6	-4	-4	45*	1	.	.	GRK2 confirm 2=-14;FAM quench CP2=90
CCOc1cc(NC(=O)Nc2ccc(F)cc2)c(OCC)cc1NC(=O)CC	30	-17	-8	.	1	2	.	.
COc1ccc(CCN2CCCn3c2nc2c3c(=O)n(CC(C)C)c(=O)n2C)cc1OC	-19	-12	-8	.	54*	2	0	105
Cc1cccc(-n2c(N)c(-c3nc4ccccc4n3C)c3nc4ccccc4nc32)c1	34	0	9	20	97*	0	.	.	GRK2 confirm 2=-104;FAM quench CP2=100
COCCn1nnnc1C(c1ccccc1OC)N1CCN(C(=O)c2ccco2)CC1 (configuration not stated)	2	13	-6	.	1	0	.	.
O=C(OCC(=O)N1CCN(S(=O)(=O)c2ccccc2)CC1)C1CCC1	.	0	13	2	59*	-1	.	.	GRK2 confirm 2=13;FAM quench CP2=101
CSc1ccccc1C(=O)Nc1cccc([N+](=O)[O-])c1	-2	11	-5	8	2	-1	.	.
O=C(CCl)NC(Cc1c[nH]c2ccc(OCc3ccccc3)cc12)C(=O)O (configuration not stated)	6	1	9	.	0	0	.	.
Cc1cc(C)c2cc(C(=O)N3CCN(c4ncccc4C(F)(F)F)CC3)[nH]c2c1	-9	0	-2	.	0	6	.	.
COc1ccc(SCC(=O)Nc2ccccc2Cl)cc1	-4	-15	7	-11	65*	1	.	.	GRK2 confirm 2=3;FAM quench CP2=101
CCCCCC(=O)N1C[C@@H](O)[C@H](n2cc(COC(=O)c3ccccc3)nn2)C[C@@H]1c1ccccc1	.	.	.	1	.	.	.	.
SMILES	Lipid droplet	Arr AP2 block	Beta2AR agonist	H9c2 TAG inh	GRK2 aptamer HTS	NTR1 agonist	GRK2 CP1	Aptamer quench SP	others
Cc1ccc(CNC(=O)COC(=O)Cc2ccc(-c3ccccc3)cc2)cc1	-1	-2	2	.	0	3	-3	99
Cc1nn(-c2ccccc2)c2c1C(c1ccc([N+](=O)[O-])cc1)N1C(=N2)C(=O)Nc2ccccc21 (configuration not stated)	-5	.	1	-36	11	2	.	.
Cc1ccccc1C(=O)NCCc1nnc(SCC(=O)Nc2nc(-c3ccccc3)cs2)n1C	28	2	0	.	55*	0	-2	96
CCOc1ccc(/C(C)=N\NC(=O)Cc2ccccc2)cc1	.	49	2	12	0	0	.	.
Nc1nc(N(Cc2ccccc2)Cc2ccccc2)nc(C(F)(F)F)n1	.	6	21	12	43*	15	.	.	GRK2 confirm 2=-6;FAM quench CP2=100
O=C(O)C1CC=CCC1C(=O)Nc1ccc2c(c1)OCCO2 (configuration not stated)	-36	2	-2	-3	24	0	.	.	GRK2 confirm 2=12;FAM quench CP2=99

Assay outcomes from PubChem.
